The source made the active and inactive calls. The rule behind the calls is not given here.
Assays:
Mus musculus [1] = species on record: Mus musculus; experiment: Binding affinity to prostanoid receptor in [8-14C]-adenine-treated CD-1 mouse ovary assessed as increase in c-AMP production at 0.05 ug/mL after 30 mins by paper chromatographic analysis in presence of phosphodiesterase inhibitor theophylline; assay type: tissue-based; settings: Female gonad
Outline: (§1)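 Virgin CD-1 female mice over 70 days old; three ovaries (15-25 mg), denuded of fat, preincubated 1 h at 37 °C in 2 ml aerated Krebs–Ringer phosphate pH 7.2 with 1 μCi adenine-8-14C. Theophylline (0.2 ml of 0.05 M stock) and compound in Me2SO then added, 30 min at 37 °C. Stopped with trichloroacetic acid; cAMP-14C isolated, paper chromatography; expressed as fold over untreated ovaries.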

Cavia porcellus [2] = experiment: Inhibition of collagen-induced platelet aggregation in ip dosed guinea pig; assay type: functional
Canis familiaris [3] = experiment: Renal vasodilatory activity in dog assessed as increase in renal blood flow administered through infusion into renal artery; assay type: functional, organism-based; settings: Canis lupus familiaris; Kidney
Cavia porcellus [4] = experiment: Inhibition of collagen-induced platelet aggregation in po dosed guinea pig; assay type: functional
Outline: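 Test compound given orally to guinea pigs. Collagen-induced platelet aggregation then measured. Potency expressed as ED50 in mg/kg.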

Mus musculus [5] = species on record: Mus musculus; experiment: Binding affinity to prostanoid receptor in [8-14C]-adenine-treated CD-1 mouse ovary assessed as increase in c-AMP production at 0.1 ug/mL after 30 mins by paper chromatographic analysis in presence of phosphodiesterase inhibitor theophylline; assay type: tissue-based; settings: Female gonad; outline: as §1
Mus musculus [6] = species on record: Mus musculus; experiment: Binding affinity to prostanoid receptor in [8-14C]-adenine-treated CD-1 mouse ovary assessed as increase in c-AMP production at 1 ug/mL after 30 mins by paper chromatographic analysis in presence of phosphodiesterase inhibitor theophylline; assay type: tissue-based; settings: Female gonad; outline: as §1
Mus musculus [7] = species on record: Mus musculus; experiment: Binding affinity to prostanoid receptor in [8-14C]-adenine-treated CD-1 mouse ovary assessed as increase in c-AMP production at 0.01 ug/mL after 30 mins by paper chromatographic analysis in presence of phosphodiesterase inhibitor theophylline; assay type: tissue-based; settings: Female gonad; outline: as §1
Rattus norvegicus = species on record: Rattus norvegicus; experiment: Binding affinity to prostanoid receptor in Holtzman rat lipocytes assessed as compound equivalent to 1 ng cold PGE1 in displacing [3H]-PGE1 from receptor after 30 mins; assay type: cell-based; settings: in the assay text read “after 60 mins” for “after 30 mins”
Outline: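 Test compound at appropriate concentrations incubated with 0.4 ng [3H]-PGE1 and 125 μg rat lipocyte binding preparation for 60 min at 37 °C. Bound [3H]-PGE1 then measured.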

Mus musculus [8] = species on record: Mus musculus; experiment: Binding affinity to prostanoid receptor in [8-14C]-adenine-treated CD-1 mouse ovary assessed as increase in c-AMP production at 25 ug/mL after 30 mins by paper chromatographic analysis in presence of phosphodiesterase inhibitor theophylline; assay type: tissue-based; settings: Female gonad; outline: as §1
Mus musculus [9] = species on record: Mus musculus; experiment: Binding affinity to prostanoid receptor in [8-14C]-adenine-treated CD-1 mouse ovary assessed as increase in c-AMP production at 100 ug/mL after 30 mins by paper chromatographic analysis in presence of phosphodiesterase inhibitor theophylline; assay type: tissue-based; settings: Female gonad; outline: as §1
[10] = target: T1, 15-hydroxyprostaglandin dehydrogenase [NAD(+)] (Homo sapiens, UniProt P15428); experiment: Stability of the compound assessed as prostaglandin 15-hydroxydehydrogenase (unknown origin)-mediated metabolite formation; assay type: ADME
T1 sequence (P15428 whole entry): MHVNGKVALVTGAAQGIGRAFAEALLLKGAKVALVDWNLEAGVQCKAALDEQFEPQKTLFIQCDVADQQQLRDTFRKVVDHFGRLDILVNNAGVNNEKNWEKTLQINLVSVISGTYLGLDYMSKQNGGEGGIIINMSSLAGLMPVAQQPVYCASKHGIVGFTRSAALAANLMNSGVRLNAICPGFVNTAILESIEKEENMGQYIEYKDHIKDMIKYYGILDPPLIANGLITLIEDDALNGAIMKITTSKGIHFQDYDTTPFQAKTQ

Mus musculus [11] = species on record: Mus musculus; experiment: Binding affinity to prostanoid receptor in [8-14C]-adenine-treated CD-1 mouse ovary assessed as increase in c-AMP production at 10 ug/mL after 30 mins by paper chromatographic analysis in presence of phosphodiesterase inhibitor theophylline; assay type: tissue-based; settings: Female gonad; outline: as §1
Mus musculus [12] = species on record: Mus musculus; experiment: Binding affinity to prostanoid receptor in [8-14C]-adenine-treated CD-1 mouse ovary assessed as increase in c-AMP production at 50 ug/mL after 30 mins by paper chromatographic analysis in presence of phosphodiesterase inhibitor theophylline; assay type: tissue-based; settings: Female gonad; outline: as §1
Mus musculus [13] = species on record: Mus musculus; experiment: Binding affinity to prostanoid receptor in [8-14C]-adenine-treated CD-1 mouse ovary assessed as increase in c-AMP production at 200 ug/mL after 30 mins by paper chromatographic analysis in presence of phosphodiesterase inhibitor theophylline; assay type: tissue-based; settings: Female gonad; outline: as §1
Canis familiaris [14] = experiment: Renal vasodilatory activity in dog assessed as increase in renal blood flow at 0.5 mg/kg/min, iv administered as infusion relative to control; assay type: functional, Canis lupus familiaris, Kidney
Outline: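 Anesthetized dogs given intravenous infusion of 0.5 mg/kg/min. Renal blood flow measured electromagnetically in a single kidney. Read-out is the maximum increase above the control flow value.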

| SMILES | Activity (Rattus norvegicus) | fold change (FC) (Mus musculus [8]) | fold change (FC) (Mus musculus [9]) | Stability [10] | fold change (FC) (Mus musculus [11]) | further results |
| --- | --- | --- | --- | --- | --- | --- |
| CCCCC[C@H](O)/C=C/[C@H]1[C@H](O)CC(=O)[C@@H]1CCCCCCC(=O)O [ALPROSTADIL] | – | – | – | – | – | fold change (FC) (Mus musculus [1]): 29; ED50 (Cavia porcellus [2]): 0.02 mg/kg; Activity (Canis familiaris [3]): Active; inhibition (Cavia porcellus [4]): inactive; fold change (FC) (Mus musculus [5]): 25; fold change (FC) (Mus musculus [6]): 54; fold change (FC) (Mus musculus [7]): 8 |
| CC(=O)C(CCCCCCCCCO)CCCCCCC(=O)O (centres undefined) | > 125 µgequiv | 1 | 1 | Stable | 1 | – |
| CC(=O)C(CCCCCCC(=O)O)CCCC(O)CCc1ccccc1 (centres undefined) | – | 1 | 2 | Stable | 1 | – |
| CCCCCC[C@@H](O)C/C=C/CCCCCCCC(=O)O | – | – | 2 | – | – | fold change (FC) (Mus musculus [12]): 2; fold change (FC) (Mus musculus [13]): 1 |
| CC(=O)C(CC#CC1(O)CCCCC1)CCCCCCC(=O)O (centres undefined) | – | 1 | 1 | Stable | – | – |
| CCCCC[C@H](O)C#CCC(CCCCCCC(=O)O)C(C)=O (some centres undefined) | – | 7 | – | Stable | 3 | – |
| CCCCCC(O)C#CCC(CCCCCCC(=O)O)C(C)=O (centres undefined) | – | 4 | 7 | Stable | 2 | – |
| CCCCC[C@@H](O)C#CCC(CCCCCCC(=O)O)C(C)=O (some centres undefined) | – | 3 | 3 | Stable | 2 | – |
| CC(=O)C(CCCCCCC(=O)O)CCCC1(O)CCCCC1 (centres undefined) | > 125 µgequiv | 3 | 4 | Stable | 1 | – |
| CC(=O)C(CCCCCCC(=O)O)CCCC(C)O (centres undefined) | > 100 µgequiv | 1 | 1 | Stable | – | – |
| CCCCC[C@H](O)/C=C/[C@H]1[C@H](O)CC(=O)[C@@H]1C/C=C\CCCC(=O)O | 1.4 ngequiv | – | – | – | 80 | fold change (FC) (Mus musculus [1]): 35; fold change (FC) (Mus musculus [5]): 57; fold change (FC) (Mus musculus [6]): 75; fold change (FC) (Mus musculus [7]): 14 |
| CC(=O)C(CCCCO)CCCCCCC(=O)O (centres undefined) | 450 µgequiv | 1 | 1 | Stable | – | – |
| CCCCCC(C)(O)CCCC(CCCCCCC(=O)O)C(C)=O (centres undefined) | 0.4 µgequiv | 9 | 11 | Stable | 4 | – |
| CCCCCC(O)/C=C/CC(CCCCCCC(=O)O)C(C)=O (centres undefined) | 3.2 µgequiv | 8 | 14 | Stable | 2 | – |
| CCCCCC(=O)CCCC(CCCCCCC(=O)O)C(C)=O (centres undefined) | 7 µgequiv | 4 | 9 | Stable | 2 | – |

Now from value to molecule, other results behind:

| Activity (Rattus norvegicus) | fold change (FC) (Mus musculus [8]) | fold change (FC) (Mus musculus [9]) | Stability [10] | fold change (FC) (Mus musculus [11]) | SMILES | further results |
| --- | --- | --- | --- | --- | --- | --- |
| 4.6 µgequiv | 9 | 18 | Stable | 8 | CCCCCC(O)CCCC(CO)CCCCCCC(=O)O (centres undefined) | – |
| 2.5 µgequiv | 25 | 33 | Stable | 15 | CCCCCC(O)CCCC(CCCCCCC(=O)O)C(C)O (centres undefined) | – |
| 2.1 µgequiv | 9 | 20 | Stable | 9 | CCCCC(O)CCCCC(CCCCCCC(=O)O)C(C)=O (centres undefined) | – |
| 3.2 µgequiv | 25 | 29 | Stable | 19 | CCCCC[C@H](O)CCCC(CCCCCCC(=O)O)C(C)=O (some centres undefined) | – |
| – | – | – | Stable | – | CCCCCC(O)CCCC(CCCCCCC(=O)O)C(C)=O (mixture of isomers) [listing 1 of 2 here] | Activity (Canis familiaris [14]): 92 mL/min; ED50 (Cavia porcellus [4]): 6.5 mg/kg |
| 2.4 µgequiv | 17 | 26 | Stable | 6 | CCCCCC(O)CCCC(CCCCCCC(=O)O)C(=O)CC (centres undefined) | – |
| 2.1 µgequiv | 12 | 19 | Stable | 5 | CCCCC[C@@H](O)CCCC(CCCCCCC(=O)O)C(C)=O (some centres undefined) | – |
| 65 µgequiv | 4 | 8 | Stable | 4 | CCCC(O)CCCCCC(CCCCCCC(=O)O)C(C)=O (centres undefined) | – |
| 1.7 µgequiv | 14 | 23 | – | 11 | CCCCCC(O)CCCC(CCCCCCC(=O)O)C(C)=O (mixture of isomers) [listing 2 of 2 here] | fold change (FC) (Mus musculus [12]): 16; fold change (FC) (Mus musculus [6]): 2; fold change (FC) (Mus musculus [13]): 16 |
| 41 µgequiv | – | 11 | Stable | 5 | CCCCCCC(O)CCC(CCCCCCC(=O)O)C(C)=O (centres undefined) | – |
| 6.6 µgequiv | 37 | 39 | Stable | 19 | CCCCCCCC(O)CCCC(CCCCCCC(=O)O)C(C)=O (centres undefined) | – |
| – | 19 | 23 | – | 7 | CCCCCC(O)CCCC(CCCCCCC(=O)O)C(C)=O (racemic) | – |

Source: ChEMBL document CHEMBL3244135, “11,12-Secoprostaglandins. 1. Acylhydroxyalkanoic acids and related compounds” (J Med Chem, 1977)
